Source: ChEMBL document CHEMBL3734660, “Inhibitory effect of cytotoxic stilbenes related to resveratrol on the expression of the VEGF, hTERT and c-Myc genes” (Eur J Med Chem, 2015)
Converted amounts (≈) assume the structure as drawn.

Columns and labels:
[1] = Selectivity ratio of IC50 for HEK293 cells to IC50 for human HT-29 cells; assay type: ADME, cell-based; details: HEK293 cells versus HT-29 cells, read-out: Ratio IC50
[2] = Selectivity ratio of IC50 for HEK293 cells to IC50 for human MCF7 cells; assay type: ADME, cell-based; details: HEK293 cells versus MCF7 cells, read-out: Ratio IC50
HEK293 = test: Cytotoxicity against HEK293 cells assessed inhibition of cell proliferation after 3 days by MTT assay; details: Homo sapiens, HEK293, 72 h
MCF7 = test: Cytotoxicity against human MCF7 cells assessed inhibition of cell proliferation after 3 days by MTT assay; details: MCF7, 72 h
HT-29 [3] = test: Cytotoxicity against human HT-29 cells assessed inhibition of cell proliferation after 3 days by MTT assay; details: HT-29, 72 h
HT-29 [4] = test: Inhibition of VEGF protein secretion in human HT-29 cells at 10 ug/mL after 72 hrs by ELISA relative to control; assay type: functional; design: scale not given: the % may be the effect or the level left
HT-29 [5] = test: Down regulation of VEGF gene expression in human HT-29 cells at 10 ug/mL after 48 hrs by RT-qPCR analysis relative to control; assay type: functional
Summary of the method: (§1)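 HT-29 or MCF-7 cells grown to 70–80% confluence, serum-starved 24 h, then exposed to compound in DMSO for 48 h; DMSO-only control. Total RNA extracted and transcript measured by RT-qPCR, normalized to β-actin and expressed as percentage of control. At least three measurements; mean ± SEM; one-sample t-test.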

HT-29 [6] = test: Down regulation of hTERT gene expression in human HT-29 cells at 10 ug/mL after 48 hrs by RT-qPCR analysis relative to control; assay type: functional; summary of the method: as §1
HT-29 [7] = test: Down regulation of c-Myc gene expression in human HT-29 cells at 10 ug/mL after 48 hrs by RT-qPCR analysis relative to control; assay type: functional; summary of the method: as §1

## Oc1cccc(/C=C/c2cccc(O)c2)c1
[1]
  selectivity ratio: 0.8
[2]
  selectivity ratio: 1
HEK293
  IC50: 21 µg/mL (≈ 98.9 µM)
MCF7
  IC50: 21 µg/mL (≈ 98.9 µM)
HT-29 [3]
  IC50: 25.9 µg/mL (≈ 122 µM)

## COc1cccc(/C=C/c2ccc(N)cc2)c1
[1]
  selectivity ratio: 1.1
[2]
  selectivity ratio: 0.3
HT-29 [4]
  Activity: 74%
HT-29 [5]
  Activity: 100%
HT-29 [6]
  Activity: 81%
HT-29 [7]
  Activity: 74%
HEK293
  IC50: 18 µg/mL (≈ 79.9 µM)
MCF7
  IC50: 52 µg/mL (≈ 231 µM)
HT-29 [3]
  IC50: 16.1 µg/mL (≈ 71.5 µM)

## COc1ccccc1/C=C/c1cccc(O)c1
[1]
  selectivity ratio: 1.4
[2]
  selectivity ratio: 1
HT-29 [4]
  Activity: 69%
HT-29 [5]
  Activity: 77%
HT-29 [6]
  Activity: 52%
HT-29 [7]
  Activity: 100%
HEK293
  IC50: 24 µg/mL (≈ 106 µM)
MCF7
  IC50: 24.3 µg/mL (≈ 107 µM)
HT-29 [3]
  IC50: 17 µg/mL (≈ 75.1 µM)

## Nc1ccc(/C=C/c2ccc(O)cc2)cc1
[1]
  selectivity ratio: 0.03
[2]
  selectivity ratio: 0.4
HEK293
  IC50: 0.8 µg/mL (≈ 3.79 µM)
MCF7
  IC50: 2.2 µg/mL (≈ 10.4 µM)
HT-29 [3]
  IC50: 30.6 µg/mL (≈ 145 µM)

## Oc1ccc(/C=C/c2ccccc2O)cc1
[1]
  selectivity ratio: 0.8
[2]
  selectivity ratio: 0.8
HEK293
  IC50: 17.5 µg/mL (≈ 82.5 µM)
MCF7
  IC50: 21 µg/mL (≈ 98.9 µM)
HT-29 [3]
  IC50: 22 µg/mL (≈ 104 µM)

## COc1ccc(/C=C/c2ccccc2N)cc1
[1]
  selectivity ratio: < 0.1
[2]
  selectivity ratio: 1.4
HEK293
  IC50: 0.6 µg/mL (≈ 2.66 µM)
MCF7
  IC50: 0.4 µg/mL (≈ 1.78 µM)
HT-29 [3]
  IC50: 73 µg/mL (≈ 324 µM)

## COc1ccccc1/C=C/c1ccccc1O
[1]
  selectivity ratio: 0.7
[2]
  selectivity ratio: 0.8
HEK293
  IC50: 15 µg/mL (≈ 66.3 µM)
MCF7
  IC50: 17.9 µg/mL (≈ 79.1 µM)
HT-29 [3]
  IC50: 23 µg/mL (≈ 102 µM)

## COc1cccc(/C=C/c2cccc(O)c2)c1
[1]
  selectivity ratio: 1.6
[2]
  selectivity ratio: 1.5
HT-29 [4]
  Activity: 65%
HT-29 [5]
  Activity: 60%
HT-29 [6]
  Activity: 41%
HT-29 [7]
  Activity: 59%
HEK293
  IC50: 19 µg/mL (≈ 84 µM)
MCF7
  IC50: 13 µg/mL (≈ 57.5 µM)
HT-29 [3]
  IC50: 11.5 µg/mL (≈ 50.8 µM)

## COc1ccccc1/C=C/c1ccc(O)cc1
[1]
  selectivity ratio: 1.7
[2]
  selectivity ratio: 2.2
HT-29 [4]
  Activity: 67%
HT-29 [5]
  Activity: 46%
HT-29 [6]
  Activity: 100%
HT-29 [7]
  Activity: 100%
HEK293
  IC50: 41 µg/mL (≈ 181 µM)
MCF7
  IC50: 19 µg/mL (≈ 84 µM)
HT-29 [3]
  IC50: 24 µg/mL (≈ 106 µM)

## Nc1cccc(/C=C/c2ccc(O)cc2)c1
[1]
  selectivity ratio: 0.1
[2]
  selectivity ratio: 1.2
HEK293
  IC50: 7 µg/mL (≈ 33.1 µM)
MCF7
  IC50: 6 µg/mL (≈ 28.4 µM)
HT-29 [3]
  IC50: 51 µg/mL (≈ 241 µM)

## Nc1ccccc1/C=C/c1ccccc1
[1]
  selectivity ratio: 0.1
[2]
  selectivity ratio: 0.9
HT-29 [4]
  Activity: 59%
HT-29 [5]
  Activity: 100%
HT-29 [6]
  Activity: 59%
HT-29 [7]
  Activity: 100%
HEK293
  IC50: 1.3 µg/mL (≈ 6.66 µM)
MCF7
  IC50: 1.4 µg/mL (≈ 7.17 µM)
HT-29 [3]
  IC50: 17 µg/mL (≈ 87.1 µM)

## Nc1ccc(/C=C/c2cccc(O)c2)cc1
[1]
  selectivity ratio: 0.6
[2]
  selectivity ratio: 1
HEK293
  IC50: 25 µg/mL (≈ 118 µM)
MCF7
  IC50: 24.8 µg/mL (≈ 117 µM)
HT-29 [3]
  IC50: 42 µg/mL (≈ 199 µM)

## Nc1ccc(/C=C/c2ccccc2O)cc1
[1]
  selectivity ratio: 0.6
[2]
  selectivity ratio: 1
HEK293
  IC50: 21.4 µg/mL (≈ 101 µM)
MCF7
  IC50: 23 µg/mL (≈ 109 µM)
HT-29 [3]
  IC50: 37 µg/mL (≈ 175 µM)

## COc1ccc(/C=C/c2cccc(N)c2)cc1
[1]
  selectivity ratio: 0.7
[2]
  selectivity ratio: 0.5
HT-29 [4]
  Activity: 73%
HT-29 [5]
  Activity: 89%
HT-29 [6]
  Activity: 96%
HT-29 [7]
  Activity: 100%
HEK293
  IC50: 11 µg/mL (≈ 48.8 µM)
MCF7
  IC50: 23 µg/mL (≈ 102 µM)
HT-29 [3]
  IC50: 16.3 µg/mL (≈ 72.4 µM)

## CCCCCCCCCCCC(=O)Nc1ccc(/C=C/c2ccccc2)cc1
[1]
  selectivity ratio: < 0.1
[2]
  selectivity ratio: 1.7
HEK293
  IC50: 10 µg/mL (≈ 26.5 µM)
MCF7
  IC50: 5.8 µg/mL (≈ 15.4 µM)
HT-29 [3]
  IC50: > 100 µg/mL

## Oc1ccccc1/C=C/c1ccccc1O
[1]
  selectivity ratio: 0.9
[2]
  selectivity ratio: 1.1
HEK293
  IC50: 24.3 µg/mL (≈ 114 µM)
MCF7
  IC50: 23 µg/mL (≈ 108 µM)
HT-29 [3]
  IC50: 25 µg/mL (≈ 118 µM)

## Nc1ccccc1/C=C/c1ccccc1O
[1]
  selectivity ratio: 0.7
[2]
  selectivity ratio: 0.7
HEK293
  IC50: 27 µg/mL (≈ 128 µM)
MCF7
  IC50: 39 µg/mL (≈ 185 µM)
HT-29 [3]
  IC50: 36 µg/mL (≈ 170 µM)

## CCCCCCCCCCCC(=O)Nc1cccc(/C=C/c2ccccc2)c1
[1]
  selectivity ratio: < 0.1
[2]
  selectivity ratio: 3.3
HEK293
  IC50: 11.6 µg/mL (≈ 30.7 µM)
MCF7
  IC50: 3.5 µg/mL (≈ 9.27 µM)
HT-29 [3]
  IC50: > 100 µg/mL

## Oc1cccc(/C=C/c2ccccc2O)c1
[1]
  selectivity ratio: 0.7
[2]
  selectivity ratio: 0.9
HEK293
  IC50: 18 µg/mL (≈ 84.8 µM)
MCF7
  IC50: 20.1 µg/mL (≈ 94.7 µM)
HT-29 [3]
  IC50: 27 µg/mL (≈ 127 µM)

## CCCCCCCCCCCC(=O)Nc1ccccc1/C=C/c1ccccc1
[1]
  selectivity ratio: 6.4
[2]
  selectivity ratio: 1.3
HT-29 [4]
  Activity: 79%
HT-29 [5]
  Activity: 37%
HT-29 [6]
  Activity: 53%
HT-29 [7]
  Activity: 45%
HEK293
  IC50: 16 µg/mL (≈ 42.4 µM)
MCF7
  IC50: 12 µg/mL (≈ 31.8 µM)
HT-29 [3]
  IC50: 2.5 µg/mL (≈ 6.62 µM)

## COc1ccccc1/C=C/c1ccccc1N
[1]
  selectivity ratio: < 0.1
[2]
  selectivity ratio: < 0.1
HEK293
  IC50: 2.1 µg/mL (≈ 9.32 µM)
MCF7
  IC50: > 100 µg/mL
HT-29 [3]
  IC50: > 100 µg/mL

## Nc1ccccc1/C=C/c1cccc(O)c1
[1]
  selectivity ratio: 0.7
[2]
  selectivity ratio: 1.2
HEK293
  IC50: 20 µg/mL (≈ 94.7 µM)
MCF7
  IC50: 17 µg/mL (≈ 80.5 µM)
HT-29 [3]
  IC50: 30 µg/mL (≈ 142 µM)

## COc1cccc(/C=C/c2cccc(N)c2)c1
[1]
  selectivity ratio: 0.8
[2]
  selectivity ratio: 0.5
HT-29 [4]
  Activity: 73%
HT-29 [5]
  Activity: 23%
HT-29 [6]
  Activity: 100%
HT-29 [7]
  Activity: 34%
HEK293
  IC50: 16 µg/mL (≈ 71 µM)
MCF7
  IC50: 34 µg/mL (≈ 151 µM)
HT-29 [3]
  IC50: 19.6 µg/mL (≈ 87 µM)

## COc1cccc(/C=C/c2ccccc2O)c1
[1]
  selectivity ratio: 0.8
[2]
  selectivity ratio: 1.1
HEK293
  IC50: 20 µg/mL (≈ 88.4 µM)
MCF7
  IC50: 18 µg/mL (≈ 79.5 µM)
HT-29 [3]
  IC50: 26 µg/mL (≈ 115 µM)

## Nc1ccccc1/C=C/c1ccc(O)cc1
[1]
  selectivity ratio: < 0.1
[2]
  selectivity ratio: < 0.1
HEK293
  IC50: 7 µg/mL (≈ 33.1 µM)
MCF7
  IC50: 79 µg/mL (≈ 374 µM)
HT-29 [3]
  IC50: > 100 µg/mL

## COc1ccccc1/C=C/c1ccc(N)cc1
[1]
  selectivity ratio: < 0.1
[2]
  selectivity ratio: 0.3
HEK293
  IC50: 1 µg/mL (≈ 4.44 µM)
MCF7
  IC50: 3.2 µg/mL (≈ 14.2 µM)
HT-29 [3]
  IC50: 22 µg/mL (≈ 97.7 µM)

## COc1ccc(/C=C/c2ccc(O)cc2)cc1
[1]
  selectivity ratio: 0.2
[2]
  selectivity ratio: 0.3
HEK293
  IC50: 3.9 µg/mL (≈ 17.2 µM)
MCF7
  IC50: 11.3 µg/mL (≈ 49.9 µM)
HT-29 [3]
  IC50: 17.4 µg/mL (≈ 76.9 µM)

## COc1ccc(/C=C/c2cccc(O)c2)cc1
[1]
  selectivity ratio: 1.1
[2]
  selectivity ratio: 1.1
HT-29 [4]
  Activity: 73%
HT-29 [5]
  Activity: 38%
HT-29 [6]
  Activity: 48%
HT-29 [7]
  Activity: 46%
HEK293
  IC50: 24 µg/mL (≈ 106 µM)
MCF7
  IC50: 21 µg/mL (≈ 92.8 µM)
HT-29 [3]
  IC50: 22 µg/mL (≈ 97.2 µM)

## Oc1ccc(/C=C/c2cccc(O)c2)cc1 [(E)-3,4'-STILBENDIOL]
[1]
  selectivity ratio: 0.2
[2]
  selectivity ratio: < 0.1
HEK293
  IC50: 1.1 µg/mL (≈ 5.18 µM)
MCF7
  IC50: 23 µg/mL (≈ 108 µM)
HT-29 [3]
  IC50: 6.9 µg/mL (≈ 32.5 µM)

## COc1cccc(/C=C/c2ccc(O)cc2)c1 [(E)-5-METHOXY-4'-STILBENOL]
[1]
  selectivity ratio: 0.9
[2]
  selectivity ratio: 1.1
HEK293
  IC50: 24 µg/mL (≈ 106 µM)
MCF7
  IC50: 21 µg/mL (≈ 92.8 µM)
HT-29 [3]
  IC50: 26 µg/mL (≈ 115 µM)

## Oc1ccc(/C=C/c2ccc(O)cc2)cc1 [TRANS-4,4'-DIHYDROXYSTILBENE]
[1]
  selectivity ratio: < 0.1
[2]
  selectivity ratio: 0.2
HEK293
  IC50: 1.2 µg/mL (≈ 5.65 µM)
MCF7
  IC50: 6.8 µg/mL (≈ 32 µM)
HT-29 [3]
  IC50: > 100 µg/mL
